# In ChEMBL document CHEMBL4411275, “Design, synthesis and biological evaluation of quinoline-indole derivatives as anti-tubulin agents targeting the colchicine binding site” (Eur J Med Chem, 2019):
# Assays:
# K562 [1] = experiment: Cell cycle arrest in human K562 cells assessed as accumulation of cells at G2 phase at 4 nM after 48 hrs by propidium iodide staining-based flow cytometric analysis (reference value: 10.51%); format: functional
# HUVEC = experiment: Anti-vascular activity in HUVEC assessed as inhibition of tube formation after 6 hrs by inverted microscopic analysis; format: functional, cell-based; details: Homo sapiens
# How it was run: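 Matrigel thawed overnight at 4 °C and polymerised at 37 °C for 30 min. HUVECs in DMEM seeded at 50,000 cells/well, then exposed to 1, 2 or 4 nM compound or vehicle for 6 h at 37 °C. Capillary-like tubes photographed under an inverted microscope.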
# KB = experiment: Antiproliferative activity against human KB cells after 72 hrs by MTT assay; format: functional, cell-based
# How it was run: (§1)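 Cells preincubated 24 h at 37 °C, 5% CO₂. Compounds added at several concentrations in medium with 0.1% DMSO for 72 h. MTT (5 mg/mL in PBS) then added for 4 h, and optical density read at 490 nm. IC50 taken from dose-response curves; mean ± SD of at least three independent experiments.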
# K562 [2] = experiment: Induction of mitochondrial membrane potential loss in human K562 cells assessed as collapsed mitochondrial membrane at 2 nM after 48 hrs by JC-1 dye-based flow cytometric analysis (RVB = 6.17%)
# [3] = Drug resistance index, ratio of IC50 for taxol-resistant human HCT8/T cells to IC50 for human HCT8 cells; format: functional
# How it was run: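 Resistant and parental sensitive lines exposed to a range of compound concentrations in medium with 0.1% DMSO for 72 h at 37 °C, 5% CO2, after 24 h pre-culture. MTT added for 4 h, absorbance read at 490 nm. IC50 from dose-response curves, at least three independent experiments. DRI = IC50 resistant / IC50 parental.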
# HepG2 = experiment: Antiproliferative activity against human HepG2 cells after 72 hrs by MTT assay; format: functional, cell-based; details: HepG2, 72 h; how it was run: as §1
# Tubulin (Sus scrofa) = Tubulin (Sus scrofa) (UniProt P02554+P02550); experiment: Inhibition of [3H]-colchicine binding to biotinylated porcine tubulin at 5 uM after 2 hrs by SPA relative to control; format: protein assay
# How it was run: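 Scintillation proximity assay: 0.08 μM [3H]colchicine incubated with biotinylated porcine tubulin (0.5 μg) and test compound for 2 h at 37 °C in 80 mM PIPES pH 6.8, 1 mM EGTA, 10% glycerol, 1 mM MgCl2, 1 mM GTP. Streptavidin SPA beads then added, and bound radioactivity counted by scintillation counter.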
# [4] = Antiproliferative activity against human ADR-resistant Bel7402/ADR cells after 72 hrs by MTT assay; format: functional; details: Bel-7402, 72 h; how it was run: as §1
# K562 [5] = experiment: Induction of mitochondrial membrane potential loss in human K562 cells assessed as collapsed mitochondrial membrane at 4 nM after 48 hrs by JC-1 dye-based flow cytometric analysis (RVB = 6.17%)
# K562 [6] = experiment: Cell cycle arrest in human K562 cells assessed as accumulation of cells at G1 phase at 2 nM after 48 hrs by propidium iodide staining-based flow cytometric analysis (reference value: 69.57%); format: functional
# K562 [7] = experiment: Induction of apoptosis in human K562 cells at 4 nM after 48 hrs by Annexin-V/propidium iodide staining-based flow cytometric analysis (reference value: 5.96%)
# H22 (Mus musculus) = experiment: Antitumor activity against mouse H22 cells xenografted in ICR mouse assessed as reduction in tumor weight at 20 mg/kg/day, iv for 21 days relative to control; design: scale not given: the % may be the effect or the level left
# K562 [8] = experiment: Cell cycle arrest in human K562 cells assessed as accumulation of cells at S phase at 1 nM after 48 hrs by propidium iodide staining-based flow cytometric analysis (reference value: 19.93%); format: functional
# HCT-8 = experiment: Antiproliferative activity against human HCT8 cells after 72 hrs by MTT assay; format: functional, cell-based; details: HCT-8, 72 h; how it was run: as §1
# K562 [9] = experiment: Induction of mitochondrial membrane potential loss in human K562 cells assessed as intact mitochondrial membrane at 4 nM after 48 hrs by JC-1 dye-based flow cytometric analysis (RVB = 93.17%)
# K562 [10] = experiment: Induction of apoptosis in human K562 cells after 48 hrs by […]-based flow cytometric analysis; format: functional, cell-based
# K562 [11] = experiment: Cell cycle arrest in human K562 cells assessed as accumulation of cells at G1 phase at 4 nM after 48 hrs by propidium iodide staining-based flow cytometric analysis (reference value: 69.57%); format: functional
# [12] = Antiproliferative activity against human taxol-resistant HCT8/T cells after 72 hrs by MTT assay; format: functional; details: HCT-8, 72 h; how it was run: as §1
# Sequence of Tubulin (Sus scrofa) (P02550 whole entry, looked up): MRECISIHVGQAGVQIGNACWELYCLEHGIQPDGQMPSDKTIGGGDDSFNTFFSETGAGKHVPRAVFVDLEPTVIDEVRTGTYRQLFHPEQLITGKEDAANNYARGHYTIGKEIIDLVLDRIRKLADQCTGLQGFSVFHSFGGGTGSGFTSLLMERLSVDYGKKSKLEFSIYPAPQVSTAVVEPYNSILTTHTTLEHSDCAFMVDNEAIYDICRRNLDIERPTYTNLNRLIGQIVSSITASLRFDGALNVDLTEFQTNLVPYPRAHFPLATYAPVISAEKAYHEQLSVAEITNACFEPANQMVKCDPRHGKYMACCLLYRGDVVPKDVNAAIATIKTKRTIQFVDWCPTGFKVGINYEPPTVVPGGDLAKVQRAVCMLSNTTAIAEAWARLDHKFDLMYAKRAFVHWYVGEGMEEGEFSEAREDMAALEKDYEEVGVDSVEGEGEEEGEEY
# Sequence of Tubulin (Sus scrofa) (P02554 whole entry, looked up): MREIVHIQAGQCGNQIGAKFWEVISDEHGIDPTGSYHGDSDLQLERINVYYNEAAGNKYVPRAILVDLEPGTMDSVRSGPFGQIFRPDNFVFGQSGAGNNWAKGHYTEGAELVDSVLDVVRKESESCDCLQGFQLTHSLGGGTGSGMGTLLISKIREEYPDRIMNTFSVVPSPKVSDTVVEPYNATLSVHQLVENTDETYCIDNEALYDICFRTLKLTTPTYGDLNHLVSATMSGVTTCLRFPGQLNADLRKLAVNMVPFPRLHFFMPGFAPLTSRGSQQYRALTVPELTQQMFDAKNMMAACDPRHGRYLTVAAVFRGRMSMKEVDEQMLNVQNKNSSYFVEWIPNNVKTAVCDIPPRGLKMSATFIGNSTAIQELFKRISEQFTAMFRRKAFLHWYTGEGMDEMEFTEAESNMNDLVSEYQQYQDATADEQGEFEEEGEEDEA
compound,measurement,setting,value
C=C(c1ccc2c(ccn2CO)c1)c1cc(C)nc2ccccc12,Activity,K562 [1],23.21%
same,Activity,HUVEC,Dose-dependent effect
same,IC50,KB,5 nM
same,Activity,K562 [2],45.1%
same,Ratio IC50,[3],12.6
same,IC50,HepG2,6 nM
same,inhibition,Tubulin (Sus scrofa),90.5%
same,IC50,[4],61 nM
same,Activity,K562 [5],73.55%
same,Activity,K562 [6],50.63%
same,Activity,K562 [7],72.8%
same,Activity,H22 (Mus musculus),57.3%
same,Activity,K562 [8],27.38%
same,IC50,HCT-8,7 nM
same,Activity,K562 [9],26.27%
same,Activity,K562 [10],Dose-dependent effect
same,Activity,K562 [11],45.79%
same,IC50,[12],88 nM
